Assays:
[1] = biological target: T1, ATP-dependent translocase ABCB1 (Homo sapiens, UniProt P08183); assay: Inhibition of human MDR1 transfected in mouse L5178Y cells assessed as fluorescence activity ratio at 4 ug/ml after 10 mins by rhodamine 123 dye based fluorescence analysis; format: cell-based
[2] = biological target: T1, ATP-dependent translocase ABCB1; assay: Ratio of human MDR1 modulation transfected in mouse L5178Y cells at 40 ug/ml to human MDR1 modulation transfected in mouse L5178Y cells at 4 ug/ml; format: cell-based
[3] = Cytotoxicity against human HSC2 cells after 48 hrs by MTT assay; format: functional; conditions: HSC-2, 48 h, pooled result: one value given for 3 cell lines, strains, targets or settings
Method in brief: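 Compounds were incubated with cells at 37 °C for 48 hr. HSC-2 and HSC-4 squamous carcinoma cells were grown in supplemented DMEM, and viability was read by MTT. HL-60 promyelocytic leukemia cells were grown in supplemented RPMI1640, and viability was read by trypan blue exclusion. CC50 is the concentration killing 50% of cells, reported as an average.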

[4] = biological target: T1, ATP-dependent translocase ABCB1; assay: Inhibition of human MDR1 transfected in mouse L5178Y cells assessed as fluorescence activity ratio at 40 ug/ml after 10 mins by rhodamine 123 dye based fluorescence analysis; format: cell-based
[5] = biological target: T1, ATP-dependent translocase ABCB1; assay: Potency index, ratio of compound activity to verapamil hydrochloride activity for human MDR1 modulation transfected in mouse L5178Y cells at 4 ug/ml; format: cell-based

T1 sequence (P08183 whole entry): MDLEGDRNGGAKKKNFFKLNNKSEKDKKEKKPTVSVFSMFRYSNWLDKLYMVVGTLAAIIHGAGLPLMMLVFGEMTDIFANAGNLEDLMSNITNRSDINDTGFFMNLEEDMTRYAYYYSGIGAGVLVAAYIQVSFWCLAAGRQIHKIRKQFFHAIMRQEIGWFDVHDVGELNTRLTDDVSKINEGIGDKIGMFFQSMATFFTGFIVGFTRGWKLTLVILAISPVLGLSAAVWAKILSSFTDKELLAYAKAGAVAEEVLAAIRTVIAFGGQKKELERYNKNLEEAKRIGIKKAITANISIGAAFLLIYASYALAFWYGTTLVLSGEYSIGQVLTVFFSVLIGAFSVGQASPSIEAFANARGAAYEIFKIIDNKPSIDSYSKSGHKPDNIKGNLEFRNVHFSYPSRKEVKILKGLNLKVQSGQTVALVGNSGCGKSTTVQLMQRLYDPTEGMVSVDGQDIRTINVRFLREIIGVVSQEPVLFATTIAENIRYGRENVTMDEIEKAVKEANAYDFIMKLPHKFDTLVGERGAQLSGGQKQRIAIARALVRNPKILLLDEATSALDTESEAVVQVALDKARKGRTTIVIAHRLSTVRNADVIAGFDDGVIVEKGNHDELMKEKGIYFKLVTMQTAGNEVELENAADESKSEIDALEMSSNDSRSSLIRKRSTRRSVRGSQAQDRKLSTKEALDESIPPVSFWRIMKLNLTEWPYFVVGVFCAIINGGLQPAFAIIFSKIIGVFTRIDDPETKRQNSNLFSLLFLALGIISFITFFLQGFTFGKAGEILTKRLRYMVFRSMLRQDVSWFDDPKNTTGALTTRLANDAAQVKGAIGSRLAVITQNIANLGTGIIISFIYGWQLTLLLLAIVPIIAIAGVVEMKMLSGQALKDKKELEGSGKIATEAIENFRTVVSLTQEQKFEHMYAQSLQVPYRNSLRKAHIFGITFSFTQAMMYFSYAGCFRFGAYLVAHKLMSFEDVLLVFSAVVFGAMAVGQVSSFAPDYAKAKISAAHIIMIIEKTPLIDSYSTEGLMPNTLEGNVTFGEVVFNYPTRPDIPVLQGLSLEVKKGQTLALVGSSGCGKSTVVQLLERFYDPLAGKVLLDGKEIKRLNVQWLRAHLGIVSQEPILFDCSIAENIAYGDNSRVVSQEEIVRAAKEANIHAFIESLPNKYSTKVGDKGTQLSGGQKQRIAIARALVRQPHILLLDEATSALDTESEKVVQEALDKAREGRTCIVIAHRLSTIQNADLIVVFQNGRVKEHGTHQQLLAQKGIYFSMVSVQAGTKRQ

| SMILES | Ratio [1] | Ratio [2] | CC50 [3] | Ratio [4] | Ratio [5] |
| --- | --- | --- | --- | --- | --- |
| O=C1/C(=C/c2ccccc2)CN(C(=O)CCSCCO)C/C1=C\c1ccccc1 | 4.71 | 9 | 1.53 µM | 42.4 | – |
| Cc1ccc(/C=C2\CN(C(=O)CCSCCO)C/C(=C\c3ccc(C)cc3)C2=O)cc1 | 55.4 | 0.8 | 1.56 µM | 44.4 | – |
| COc1ccc(/C=C2\CN(C(=O)CCSCCO)C/C(=C\c3ccc(OC)cc3)C2=O)cc1 | 37.1 | 2.29 | 2.67 µM | 85.1 | 9 |
| O=C1/C(=C/c2ccc(Cl)cc2)CN(C(=O)CCSCCO)C/C1=C\c1ccc(Cl)cc1 | 49.2 | 0.92 | 0.66 µM | 45 | – |
| O=C1/C(=C/c2ccc([N+](=O)[O-])cc2)CN(C(=O)CCSCCO)C/C1=C\c1ccc([N+](=O)[O-])cc1 | 8.86 | 2.26 | 0.39 µM | 20 | – |
| O=C1/C(=C/c2ccc([N+](=O)[O-])cc2)CN(C(=O)CCSCCS(=O)(=O)O)C/C1=C\c1ccc([N+](=O)[O-])cc1 | 1.14 | 1.5 | 4.73 µM | 1.71 | – |
| Cc1ccc(/C=C2\CN(C(=O)CCSCCS(=O)(=O)O)C/C(=C\c3ccc(C)cc3)C2=O)cc1 | 1.2 | 1.33 | 126 µM | 1.6 | – |
| COc1ccc(/C=C2\CN(C(=O)CCSCCS(=O)(=O)O)C/C(=C\c3ccc(OC)cc3)C2=O)cc1 | 1.27 | 2.54 | 91.7 µM | 3.23 | – |
| O=C1/C(=C/c2ccc(Cl)cc2)CN(C(=O)CCSCCS(=O)(=O)O)C/C1=C\c1ccc(Cl)cc1 | 1.14 | 1.5 | 29.7 µM | 1.71 | – |
| O=C1/C(=C/c2ccccc2)CN(C(=O)CCSCCS(=O)(=O)O)C/C1=C\c1ccccc1 | 1.14 | 1.05 | 154 µM | 1.2 | – |
| COc1ccc(/C=C2\CN(C(=O)CCSCCS)C/C(=C\c3ccc(OC)cc3)C2=O)cc1 | 18.9 | 6.67 | 3.37 µM | 126 | – |
| N[C@@H](Cc1ccc(N(CCCl)CCCl)cc1)C(=O)O | – | – | 14 µM | – | – |

From ChEMBL document CHEMBL3758096, “1-[3-(2-Hydroxyethylsulfanyl)propanoyl]-3,5-bis(benzylidene)-4-piperidones: A novel cluster of P-glycoprotein dependent multidrug resistance modulators” (Bioorg Med Chem Lett, 2016)
